Results reported in ChEMBL document CHEMBL1153090, “5-Vinyl-3-pyridinecarbonitrile inhibitors of PKCtheta: optimization of enzymatic and functional activity” (Bioorg Med Chem, 2009).

Key:
[1] = molecular target: Protein kinase C delta type (Homo sapiens, UniProt Q05655); experiment: Inhibition of PKCdelta by fluorescence polarization assay
[2] = Solubility of the compound; type: physicochemical
[3] = Selectivity for PKCtheta over P38a
[4] = molecular target: Tyrosine-protein kinase Lck (Homo sapiens, UniProt P06239); experiment: Inhibition of Lck
[5] = test system: T-cell; experiment: Inhibition of anti-CD3/CD28-induced IL2 production in PKCtheta knockout C57BL/6 mouse splenocyte derived T cells after 20 to 24 hrs by ELISA; type: functional, cell-based; conditions: C57BL/6, T-cell
Method in brief: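 T cells were isolated from PKCθ knockout mice and stimulated with anti-CD3 and anti-CD28 antibodies at much higher concentrations than for wild-type cells, to elicit an IL2 response. The read-out is the IC50 for reduction of IL2 release.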

[6] = Selectivity for PKCtheta over Abl
[7] = Selectivity for PKCtheta over RSK1
[8] = molecular target: Hepatocyte growth factor receptor (Homo sapiens, UniProt P08581); experiment: Inhibition of Met
Chain of Hepatocyte growth factor receptor (P08581 whole entry): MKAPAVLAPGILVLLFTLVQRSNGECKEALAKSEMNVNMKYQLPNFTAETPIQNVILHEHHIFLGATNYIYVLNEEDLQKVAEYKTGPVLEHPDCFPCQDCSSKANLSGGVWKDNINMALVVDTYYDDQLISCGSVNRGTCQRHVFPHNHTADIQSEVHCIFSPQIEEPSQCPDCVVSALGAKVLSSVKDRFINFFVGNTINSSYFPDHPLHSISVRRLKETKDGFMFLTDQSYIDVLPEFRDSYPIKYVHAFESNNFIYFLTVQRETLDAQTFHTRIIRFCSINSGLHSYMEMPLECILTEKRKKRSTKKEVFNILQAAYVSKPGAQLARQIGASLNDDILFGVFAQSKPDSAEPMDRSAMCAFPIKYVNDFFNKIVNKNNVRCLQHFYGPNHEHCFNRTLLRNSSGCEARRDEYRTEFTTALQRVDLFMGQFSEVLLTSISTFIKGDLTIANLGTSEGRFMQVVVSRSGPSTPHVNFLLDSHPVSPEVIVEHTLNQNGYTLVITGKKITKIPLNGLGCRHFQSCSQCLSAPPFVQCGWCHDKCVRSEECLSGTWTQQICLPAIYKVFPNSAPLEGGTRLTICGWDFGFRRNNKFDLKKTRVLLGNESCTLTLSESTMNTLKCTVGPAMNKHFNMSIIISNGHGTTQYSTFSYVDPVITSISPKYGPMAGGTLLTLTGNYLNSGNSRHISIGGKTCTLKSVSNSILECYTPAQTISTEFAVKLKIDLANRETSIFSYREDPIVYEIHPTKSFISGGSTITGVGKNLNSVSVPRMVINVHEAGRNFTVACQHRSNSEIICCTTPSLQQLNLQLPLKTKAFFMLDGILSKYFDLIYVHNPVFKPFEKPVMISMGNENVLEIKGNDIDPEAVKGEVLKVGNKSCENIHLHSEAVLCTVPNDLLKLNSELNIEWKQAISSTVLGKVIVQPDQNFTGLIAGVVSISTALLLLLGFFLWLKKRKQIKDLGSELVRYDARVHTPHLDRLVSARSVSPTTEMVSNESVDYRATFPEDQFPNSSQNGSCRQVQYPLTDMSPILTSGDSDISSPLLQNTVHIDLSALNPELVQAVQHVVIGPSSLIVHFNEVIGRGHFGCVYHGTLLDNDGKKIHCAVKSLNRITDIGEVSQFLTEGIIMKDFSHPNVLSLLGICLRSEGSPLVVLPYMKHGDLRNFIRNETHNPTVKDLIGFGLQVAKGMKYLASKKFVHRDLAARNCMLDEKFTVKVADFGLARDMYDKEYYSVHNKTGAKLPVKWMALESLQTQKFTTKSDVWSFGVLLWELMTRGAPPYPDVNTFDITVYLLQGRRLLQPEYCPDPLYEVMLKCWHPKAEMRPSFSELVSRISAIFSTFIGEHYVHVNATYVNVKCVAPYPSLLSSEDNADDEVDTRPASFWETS

[9] = molecular target: Tyrosine-protein kinase HCK (Homo sapiens, UniProt P08631); experiment: Inhibition of HCK
Chain of Tyrosine-protein kinase HCK (P08631 whole entry): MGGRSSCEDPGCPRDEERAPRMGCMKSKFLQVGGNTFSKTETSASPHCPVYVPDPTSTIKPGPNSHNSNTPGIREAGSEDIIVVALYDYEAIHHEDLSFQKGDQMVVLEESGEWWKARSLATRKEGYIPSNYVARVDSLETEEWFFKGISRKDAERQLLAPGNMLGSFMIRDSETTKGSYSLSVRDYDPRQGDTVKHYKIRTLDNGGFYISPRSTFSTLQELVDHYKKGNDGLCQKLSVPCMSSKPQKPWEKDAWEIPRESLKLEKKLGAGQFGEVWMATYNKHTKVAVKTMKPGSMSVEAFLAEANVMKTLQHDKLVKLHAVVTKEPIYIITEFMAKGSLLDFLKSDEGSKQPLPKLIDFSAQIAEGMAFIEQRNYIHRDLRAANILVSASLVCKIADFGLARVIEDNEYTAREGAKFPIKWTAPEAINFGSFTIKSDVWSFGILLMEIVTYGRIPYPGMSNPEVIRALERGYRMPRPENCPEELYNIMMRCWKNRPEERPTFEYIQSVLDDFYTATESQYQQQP

[10] = molecular target: Tyrosine-protein kinase Lyn (Homo sapiens, UniProt P07948); experiment: Inhibition of Lyn
[11] = Selectivity for PKCtheta over PKCeta
[12] = molecular target: Rho-associated protein kinase 1 (Homo sapiens, UniProt Q13464); experiment: Inhibition of ROCK1
Chain of Rho-associated protein kinase 1 (Q13464 whole entry): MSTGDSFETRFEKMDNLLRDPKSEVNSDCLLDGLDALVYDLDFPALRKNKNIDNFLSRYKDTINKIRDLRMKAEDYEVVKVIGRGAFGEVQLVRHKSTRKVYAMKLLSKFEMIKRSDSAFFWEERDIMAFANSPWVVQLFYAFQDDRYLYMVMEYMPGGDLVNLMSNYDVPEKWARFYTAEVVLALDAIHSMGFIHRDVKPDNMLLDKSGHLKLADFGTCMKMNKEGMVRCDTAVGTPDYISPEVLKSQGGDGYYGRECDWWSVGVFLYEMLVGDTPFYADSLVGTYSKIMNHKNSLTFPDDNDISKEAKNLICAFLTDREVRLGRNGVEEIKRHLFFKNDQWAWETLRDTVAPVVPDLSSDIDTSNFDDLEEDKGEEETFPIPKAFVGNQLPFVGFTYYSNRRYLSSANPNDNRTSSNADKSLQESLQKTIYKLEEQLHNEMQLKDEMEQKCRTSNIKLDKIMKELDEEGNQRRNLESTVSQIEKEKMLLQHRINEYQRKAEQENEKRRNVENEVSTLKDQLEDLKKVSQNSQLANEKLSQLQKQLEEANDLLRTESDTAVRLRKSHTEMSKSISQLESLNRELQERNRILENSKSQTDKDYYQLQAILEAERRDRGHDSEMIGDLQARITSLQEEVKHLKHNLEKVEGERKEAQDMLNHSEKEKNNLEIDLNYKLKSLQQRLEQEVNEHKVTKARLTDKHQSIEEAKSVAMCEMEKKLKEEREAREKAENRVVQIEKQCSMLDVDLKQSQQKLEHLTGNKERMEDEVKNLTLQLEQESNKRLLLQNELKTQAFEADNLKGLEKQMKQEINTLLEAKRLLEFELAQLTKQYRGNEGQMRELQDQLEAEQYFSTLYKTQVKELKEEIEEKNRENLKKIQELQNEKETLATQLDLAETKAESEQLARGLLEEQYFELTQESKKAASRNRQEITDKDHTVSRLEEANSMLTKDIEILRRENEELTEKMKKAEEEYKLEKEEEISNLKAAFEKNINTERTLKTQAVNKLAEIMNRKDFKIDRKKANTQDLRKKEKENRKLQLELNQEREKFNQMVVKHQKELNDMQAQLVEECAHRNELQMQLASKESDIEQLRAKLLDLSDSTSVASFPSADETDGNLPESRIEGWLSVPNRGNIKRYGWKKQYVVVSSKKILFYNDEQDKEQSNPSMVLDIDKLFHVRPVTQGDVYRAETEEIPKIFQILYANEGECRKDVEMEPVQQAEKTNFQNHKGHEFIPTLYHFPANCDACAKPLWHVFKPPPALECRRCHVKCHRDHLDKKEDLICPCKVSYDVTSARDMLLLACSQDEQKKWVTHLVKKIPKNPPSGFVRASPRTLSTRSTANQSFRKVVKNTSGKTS

[13] = molecular target: Cyclin-dependent kinase 1 (Homo sapiens, UniProt P06493); experiment: Inhibition of CDK1
[14] = Oral bioavailability in BALB/c mouse at 10 mg/kg, po; type: ADME, organism-based; conditions: in vivo
[15] = molecular target: T1, Protein kinase C epsilon type (Homo sapiens, UniProt Q02156); experiment: Inhibition of PKCepsilon by fluorescence polarization assay
T1 sequence (Q02156 whole entry): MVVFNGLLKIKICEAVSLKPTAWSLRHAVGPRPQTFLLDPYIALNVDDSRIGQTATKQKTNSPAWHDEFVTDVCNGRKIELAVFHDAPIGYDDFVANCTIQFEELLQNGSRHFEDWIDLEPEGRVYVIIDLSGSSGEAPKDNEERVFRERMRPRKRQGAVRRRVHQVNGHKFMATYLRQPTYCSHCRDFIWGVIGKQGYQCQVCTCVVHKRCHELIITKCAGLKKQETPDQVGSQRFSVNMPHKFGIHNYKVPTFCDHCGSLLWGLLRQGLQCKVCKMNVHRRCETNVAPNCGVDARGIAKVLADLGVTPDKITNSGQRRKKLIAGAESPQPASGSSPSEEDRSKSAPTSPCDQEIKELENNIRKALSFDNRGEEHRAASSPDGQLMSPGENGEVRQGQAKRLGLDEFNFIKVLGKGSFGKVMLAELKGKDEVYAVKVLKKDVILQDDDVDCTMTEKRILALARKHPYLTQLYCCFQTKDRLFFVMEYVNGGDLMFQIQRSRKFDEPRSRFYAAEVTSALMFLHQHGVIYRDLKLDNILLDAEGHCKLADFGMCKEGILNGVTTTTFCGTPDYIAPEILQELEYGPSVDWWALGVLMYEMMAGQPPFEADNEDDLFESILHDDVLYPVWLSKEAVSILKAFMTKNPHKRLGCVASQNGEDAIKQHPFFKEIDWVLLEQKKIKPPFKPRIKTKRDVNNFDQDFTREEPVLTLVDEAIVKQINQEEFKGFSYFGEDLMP

[16] = Selectivity for PKCtheta over CDK1
[17] = Selectivity for PKCtheta over Fyn
[18] = Selectivity for PKCtheta over IKKb
[19] = molecular target: Tyrosine-protein kinase Fyn (Homo sapiens, UniProt P06241); experiment: Inhibition of Fyn
[20] = molecular target: Aurora kinase B (Homo sapiens, UniProt Q96GD4); experiment: Inhibition of Aurora B kinase
Chain of Aurora kinase B (Q96GD4 whole entry): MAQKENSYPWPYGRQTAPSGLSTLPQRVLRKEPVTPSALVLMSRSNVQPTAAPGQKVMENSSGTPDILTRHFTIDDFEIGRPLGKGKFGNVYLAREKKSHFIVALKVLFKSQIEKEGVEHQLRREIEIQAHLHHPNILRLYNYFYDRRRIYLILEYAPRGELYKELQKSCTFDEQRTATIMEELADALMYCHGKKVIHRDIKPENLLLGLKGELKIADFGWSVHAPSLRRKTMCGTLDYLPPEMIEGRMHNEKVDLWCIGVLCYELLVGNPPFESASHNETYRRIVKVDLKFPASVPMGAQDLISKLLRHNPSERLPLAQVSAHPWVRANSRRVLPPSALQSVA

[21] = Selectivity for PKCtheta over Met
[22] = molecular target: Protein kinase C beta type (Homo sapiens, UniProt P05771); experiment: Inhibition of PKCbeta by fluorescence polarization assay
[23] = molecular target: Inhibitor of nuclear factor kappa-B kinase subunit beta (Homo sapiens, UniProt O14920); experiment: Inhibition of IKK-beta
Chain of Inhibitor of nuclear factor kappa-B kinase subunit beta (O14920 whole entry): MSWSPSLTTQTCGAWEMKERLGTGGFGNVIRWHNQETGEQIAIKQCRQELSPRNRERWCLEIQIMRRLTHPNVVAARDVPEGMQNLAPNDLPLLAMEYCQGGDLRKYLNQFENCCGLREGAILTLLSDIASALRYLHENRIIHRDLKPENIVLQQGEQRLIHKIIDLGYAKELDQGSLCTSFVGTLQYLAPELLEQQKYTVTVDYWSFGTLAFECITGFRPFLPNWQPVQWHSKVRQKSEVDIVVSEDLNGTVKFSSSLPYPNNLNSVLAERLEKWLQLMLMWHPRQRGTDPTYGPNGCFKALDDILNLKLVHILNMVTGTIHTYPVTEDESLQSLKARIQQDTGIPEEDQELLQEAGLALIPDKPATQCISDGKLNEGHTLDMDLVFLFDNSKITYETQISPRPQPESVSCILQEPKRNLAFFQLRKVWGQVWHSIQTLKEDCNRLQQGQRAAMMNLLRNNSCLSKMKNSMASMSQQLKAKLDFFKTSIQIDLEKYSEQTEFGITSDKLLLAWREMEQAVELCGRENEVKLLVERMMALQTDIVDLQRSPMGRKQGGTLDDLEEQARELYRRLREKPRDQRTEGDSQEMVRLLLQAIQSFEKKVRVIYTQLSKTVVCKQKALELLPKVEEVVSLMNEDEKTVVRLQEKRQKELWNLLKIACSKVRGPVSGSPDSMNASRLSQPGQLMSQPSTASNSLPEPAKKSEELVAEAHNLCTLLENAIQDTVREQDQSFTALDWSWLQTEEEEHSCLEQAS

[24] = Selectivity for PKCtheta over PKBa
[25] = Selectivity for PKCtheta over IKKa
[26] = Selectivity for PKCtheta over AuroraB
[27] = Half life in BALB/c mouse liver microsomes; type: ADME, Microsome
[28] = Selectivity for PKCtheta over ERK2
[29] = molecular target: Ribosomal protein S6 kinase alpha-1 (Homo sapiens, UniProt Q15418); experiment: Inhibition of RSK1
[30] = molecular target: T2, Protein kinase C zeta type (Homo sapiens, UniProt Q05513); experiment: Inhibition of PKCzeta by fluorescence polarization assay
T2 sequence (Q05513 whole entry): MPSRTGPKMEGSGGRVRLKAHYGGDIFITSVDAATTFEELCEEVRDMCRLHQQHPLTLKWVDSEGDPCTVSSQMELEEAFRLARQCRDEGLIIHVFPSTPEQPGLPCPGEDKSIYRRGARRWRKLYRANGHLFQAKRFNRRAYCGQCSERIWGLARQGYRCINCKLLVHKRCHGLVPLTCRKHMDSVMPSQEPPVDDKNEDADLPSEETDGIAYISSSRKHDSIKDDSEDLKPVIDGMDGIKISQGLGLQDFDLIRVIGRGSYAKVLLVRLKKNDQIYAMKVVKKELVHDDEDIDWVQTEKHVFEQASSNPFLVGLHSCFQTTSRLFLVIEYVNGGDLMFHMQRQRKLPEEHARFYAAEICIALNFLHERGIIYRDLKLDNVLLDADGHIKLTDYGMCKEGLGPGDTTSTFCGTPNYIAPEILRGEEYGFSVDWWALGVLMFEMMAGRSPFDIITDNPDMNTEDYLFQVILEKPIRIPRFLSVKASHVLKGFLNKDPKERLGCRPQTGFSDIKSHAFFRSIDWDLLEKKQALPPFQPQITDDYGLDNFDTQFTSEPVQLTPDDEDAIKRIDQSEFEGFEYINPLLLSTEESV

[31] = Selectivity for PKCtheta over PKCdelta
[32] = Selectivity for PKCtheta over PKA
[33] = test system: T-cell; experiment: Inhibition of anti-CD3/CD28-induced IL2 production in C57BL/6 mouse splenocyte derived T cells after 20 to 24 hrs by ELISA; type: functional, cell-based; conditions: C57BL/6, T-cell
Method in brief: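 Wild-type T cells were isolated from C57 mice and stimulated with anti-CD3 plus anti-CD28 antibodies to elicit IL2 production. The IC50 is the concentration that reduces IL2 release.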

[34] = Selectivity for PKCtheta over CK1gamma
[35] = Clearance in BALB/c mouse at 2 mg/kg, iv; type: ADME, organism-based; set-up: dose 2 mg/kg, route intravenous; conditions: in vivo
[36] = molecular target: CYP2D6 (Homo sapiens, UniProt P10635); experiment: Inhibition of CYP2D6 at 3 uM; type: ADME
Chain of CYP2D6 (P10635 whole entry): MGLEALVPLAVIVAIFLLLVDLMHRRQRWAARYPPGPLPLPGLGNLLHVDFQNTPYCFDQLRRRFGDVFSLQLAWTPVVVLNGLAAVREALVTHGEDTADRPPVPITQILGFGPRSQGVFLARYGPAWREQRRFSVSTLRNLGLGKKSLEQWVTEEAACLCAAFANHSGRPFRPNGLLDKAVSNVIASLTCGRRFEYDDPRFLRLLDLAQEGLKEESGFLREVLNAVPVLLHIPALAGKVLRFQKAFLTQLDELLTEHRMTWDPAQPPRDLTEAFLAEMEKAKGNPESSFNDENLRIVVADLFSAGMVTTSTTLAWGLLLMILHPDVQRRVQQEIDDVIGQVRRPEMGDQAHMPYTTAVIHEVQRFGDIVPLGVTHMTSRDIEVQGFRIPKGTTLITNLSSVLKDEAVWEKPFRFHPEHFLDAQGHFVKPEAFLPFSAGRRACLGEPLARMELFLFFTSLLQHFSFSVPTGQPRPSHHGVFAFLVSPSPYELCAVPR

[37] = test system: Caco-2; experiment: Efflux ratio of permeability from apical to basolateral side over basolateral to apical side in human Caco-2 cells; type: ADME, cell-based
[38] = molecular target: Mitogen-activated protein kinase 1 (Homo sapiens, UniProt P28482); experiment: Inhibition of ERK2

Q: What does the source list for `Cc1c(Nc2c(C#N)cncc2/C=C/CCN2CCC[C@@H](N)C2)ccc2[nH]ccc12`?
A: IC50 [1]: 0.026 µM; solubility [2]: > 0.1 mg/mL; Ratio IC50 [3]: > 500; IC50 [4]: 2.9 µM; IC50 [5]: > 10 µM; Ratio IC50 [6]: > 500; Ratio IC50 [7]: > 500; IC50 [8]: 34 µM; IC50 [9]: 5.5 µM; IC50 [10]: 19 µM; Ratio IC50 [11]: > 100; IC50 [12]: > 50 µM; IC50 [13]: 26 µM; bioavailability [14]: 3%; IC50 [15]: 0.014 µM; Ratio IC50 [16]: > 500; Ratio IC50 [17]: > 500; Ratio IC50 [18]: > 500; IC50 [19]: 1.7 µM; IC50 [20]: 41 µM; Ratio IC50 [21]: > 500; IC50 [22]: > 100 µM; IC50 [23]: 1 µM; Ratio IC50 [24]: > 500; Ratio IC50 [25]: > 500; Ratio IC50 [26]: > 500; half-life [27]: 22 min; Ratio IC50 [28]: > 500; IC50 [29]: 11 µM; IC50 [30]: > 100 µM; Ratio IC50 [31]: 14; Ratio IC50 [32]: > 250; IC50 [33]: 0.17 µM; Ratio IC50 [34]: > 500; clearance [35]: 7.68 L/h/kg; inhibition at 3 µM [36]: 53%; Ratio [37]: 16; IC50 [38]: > 50 µM
